Assay results as given in ChEMBL document CHEMBL2331413, “Novel in vivo active anti-malarials based on a hydroxy-ethyl-amine scaffold” (Bioorg Med Chem Lett, 2013).
Active and inactive are the calls of the source. The rule behind the calls is not given here.

Tests used:
[1] = system: Plasmodium falciparum; test: Antimalarial activity against chloroquine-sensitive Plasmodium falciparum NF54 infected in RBC after 72 hrs by [3H]hypoxanthine incorporation assay in presence of 0.5 % albumax; assay type: functional, organism-based
[2] = system: Plasmodium falciparum; test: Antimalarial activity against chloroquine-sensitive Plasmodium falciparum NF54 infected in RBC after 72 hrs by [3H]hypoxanthine incorporation assay in presence of 50 % serum; assay type: functional, organism-based
[3] = Metabolic stability in mouse liver microsomes; assay type: ADME, Microsome; settings: read-out: Stability
Method in brief: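 In vitro metabolic stability was measured with a mouse liver microsomal preparation and expressed as intrinsic clearance in µl/(min mg).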

[4] = system: Plasmodium berghei; test: Antimalarial activity against GFP-transfected Plasmodium berghei ANKA in mouse blood assessed as inhibition of schizont maturation compound incubated for 16 hrs followed by 8 hrs of [3H]hypoxanthine incorporation; assay type: functional, organism-based
[5] = system: Plasmodium falciparum; test: Antimalarial activity against chloroquine-sensitive Plasmodium falciparum NF54 infected in RBC after 24 hrs by [3H]hypoxanthine incorporation assay in presence of 0.5 % albumax; assay type: functional, organism-based
[6] = system: Plasmodium falciparum; test: Antimalarial activity against chloroquine-sensitive Plasmodium falciparum NF54 infected in RBC after 48 hrs by [3H]hypoxanthine incorporation assay in presence of 0.5 % albumax; assay type: functional, organism-based
[7] = system: Plasmodium falciparum; test: Antimalarial activity against chloroquine-resistant Plasmodium falciparum K1 infected in RBC by [3H]hypoxanthine incorporation assay in presence of 50 % serum; assay type: functional, organism-based
[8] = system: Plasmodium falciparum; test: Antimalarial activity against chloroquine-resistant Plasmodium falciparum K1 infected in RBC by [3H]hypoxanthine incorporation assay in presence of 0.5 % albumax; assay type: functional, organism-based
[9] = system: Plasmodium berghei; test: Antimalarial activity against GFP-transfected Plasmodium berghei ANKA infected in mouse assessed as reduction in parasitemia at 100 mg/kg, po administered as single dose measured after 72 hrs by flow cytometry; assay type: functional; design: scale not given: the % may be the effect or the level left
[10] = system: Plasmodium berghei; test: Antimalarial activity against GFP-transfected Plasmodium berghei ANKA in mouse blood assessed as inhibition of schizont maturation after 48 hrs by [3H]hypoxanthine incorporation assay relative to control; assay type: functional, organism-based
[11] = system: Plasmodium berghei; test: Antimalarial activity against GFP-transfected Plasmodium berghei ANKA in mouse blood assessed as inhibition of schizont maturation after 72 hrs by [3H]hypoxanthine incorporation assay; assay type: functional, organism-based
[12] = system: Plasmodium berghei; test: Antimalarial activity against GFP-transfected Plasmodium berghei ANKA infected in mouse assessed as increase in host survival time at 100 mg/kg, po administered as single dose […]; assay type: functional
Method in brief: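 P. berghei-infected mouse model; a single oral dose of 100 mg/kg. Parasitemia was expressed relative to untreated control animals. Mean survival time in days was compared with that of untreated mice.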

Row | Structure (SMILES) | IC50 [1] [nM] | IC50 [2] [nM] | microsomal CLint [3] [µL/min/mg] | IC50 [4] [nM] | IC50 [5] [nM] | IC50 [6] [nM] | IC50 [7] [nM] | IC50 [8] [nM] | Activity [9] [%] | Activity [10] | Activity [11] | Survival [12] [days]
1 | CCCN(CCC)C(=O)c1ccc(C(=O)N[C@@H](Cc2ccccc2)[C@H](O)CN[C@H](C)c2ccccc2)cc1 | 1.6 | 6.5 | > 1250 | > 500 | > 500 |  |  |  |  |  |  | 
2 | CN1CCN(c2ccc(C(=O)N[C@@H](Cc3ccccc3)[C@H](O)CNCc3ccc(O)c(CN4CCCCC4)c3)cc2)CC1 | 120 | 57 |  |  | 158 | 102 | 28 | 36 |  |  |  | 
3 | C[C@@H](NC[C@@H](O)[C@H](Cc1ccccc1)NC(=O)c1ccc(C(=O)N2CCCCC2)cc1)c1ccccc1 | 0.9 | 1.3 | 860 | > 500 | > 500 |  |  |  |  |  |  | 
4 | C[C@@H](NC[C@@H](O)[C@H](Cc1ccccc1)NC(=O)c1ccc(C(=O)N2CCN(C)CC2)cc1)c1ccccc1 | 0.6 | < 0.6 | 75 | > 500 | > 500 |  |  |  |  |  |  | 
5 | C[C@@H](NC[C@@H](O)[C@H](Cc1ccccc1)NC(=O)c1ccc(CN2CCCCC2)c(O)c1)c1ccccc1 | 4.9 | 5.9 |  |  |  |  | 7.8 | < 7.8 |  |  |  | 
6 | CCN(CC)Cc1cc(Nc2cccc(C(=O)N[C@@H](Cc3ccccc3)[C@H](O)CNC3CCCC3)c2)ccc1O | 23 | 67 |  |  |  |  | 127 | 30 |  |  |  | 
7 | C[C@@H](NC[C@@H](O)[C@H](Cc1ccccc1)NC(=O)c1ccc(N(C)C2CCN(C)CC2)cc1)c1ccccc1 | 4.4 | 14 | 71 |  | > 500 | < 7.8 |  | 7.1 |  |  |  | 
8 | C[C@@H](NC[C@@H](O)[C@H](Cc1ccccc1)NC(=O)c1ccc(N2CCN(C)CC2)cc1)c1ccccc1 | 8.7 | 8.5 | 80 | > 500 | > 500 |  | 32 | 19 |  |  |  | 
9 | Cc1cc(Nc2ccc(C(=O)N[C@@H](Cc3ccccc3)[C@H](O)CN[C@H](C)c3ccccc3)cc2)ccn1 | 9.8 | 29 | 69 | 228 | 173 |  | 26 | 16 | 33 | Active | Active | 3
10 | CCCN(CCC)Cc1cc(CNC[C@@H](O)[C@H](Cc2ccccc2)NC(=O)c2ccc(Nc3ccnc(C)c3)cc2)ccc1O | 158 | 80 |  |  |  |  | 93 | 149 |  |  |  | 
11 | CCCN(CCC)C(=O)c1cccc(C(=O)N[C@@H](Cc2ccccc2)[C@H](O)CN[C@H](C)c2ccccc2)c1 | 2 | 10 | > 1250 | > 500 | > 500 | < 3.1 |  |  |  |  |  | 
12 | CCN(CC)Cc1cc(Nc2ccc(C(=O)N[C@@H](Cc3ccccc3)[C@H](O)CNC3CCCC3)cc2)ccc1O | 78 | 51 |  |  |  |  | 44 | 54 |  |  |  | 
13 | CCCN(CCC)Cc1cc(C(=O)N[C@@H](Cc2ccccc2)[C@H](O)CN[C@H](C)c2ccccc2)ccc1O | 118 | 334 |  | > 500 | 151 | 83 |  |  |  |  |  | 
14 | CCCN(CCC)Cc1cc(Nc2ccc(C(=O)N[C@@H](Cc3ccccc3)[C@H](O)CN[C@H](C)c3ccccc3)cc2)ccc1O | 9.4 | 13 |  |  | 77 | 11 | < 7.8 | 11 |  |  |  | 
15 | C[C@@H](NC[C@@H](O)[C@H](Cc1ccccc1)NC(=O)c1cccc(O)c1CN1CCCCC1)c1ccccc1 | 4.9 | 5.9 |  | > 500 | 235 | < 7.8 |  |  |  |  |  | 
16 | C[C@@H](NC[C@@H](O)[C@H](Cc1ccccc1)NC(=O)c1ccc(N(C)c2ccncc2)cc1)c1ccccc1 | 21 | 35 | 180 | > 500 | 249 | 27 | 42 | 38 |  | Active | Active | 
17 | C[C@@H](NC[C@@H](O)[C@H](Cc1ccccc1)NC(=O)c1cccc(S(=O)(=O)N2CCN(C)CC2)c1)c1ccccc1 | 98 | 138 | 908 |  |  |  |  |  |  |  |  | 
18 | Cc1cc(Nc2ccc(C(=O)N[C@@H](Cc3ccccc3)[C@H](O)CN[C@H](C)c3ccccc3)cc2)cc(C)n1 | 8.7 | 23 |  | 329 | 198 | 11 | 20 | 9 |  | Active | Active | 
19 | CCCN(CCC)Cc1cc(CNC[C@@H](O)[C@H](Cc2ccccc2)NC(=O)c2ccc(N3CCN(C)CC3)cc2)ccc1O | 65 | 42 | 90 | 140 | 69 | 50 | 9.5 | 13 | 87 |  |  | 7
20 | CCCN(CCC)C(=O)c1cccc(C(=O)N[C@@H](Cc2ccccc2)[C@H](O)CNC2CCCC2)c1 | 7.1 |  |  |  |  |  | 36 | 12 |  |  |  | 
21 | CCCN(CCC)Cc1cc(C2CCC(NC[C@@H](O)[C@H](Cc3ccccc3)NC(=O)c3ccc(N4CCN(C)CC4)cc3)CC2)ccc1O (some centres not stated) | 19 |  | 74 | 143 | 20 | 19 |  |  |  |  |  | 
22 | C[C@@H](NC[C@@H](O)[C@H](Cc1ccccc1)NC(=O)c1ccc(Nc2ccc(O)c(CN3CCCC3)c2)cc1)c1ccccc1 | 17 | 4.9 |  |  | 174 | < 7.8 | < 7.8 | < 7.8 |  |  |  | 
23 | C[C@@H](NC[C@@H](O)[C@H](Cc1ccccc1)NC(=O)c1ccc(Nc2ccc(CN3CCCCC3)c(O)c2)cc1)c1ccccc1 | 3.6 | 3.3 | 415 | 172 | 25 | < 7.8 |  |  |  |  |  | 
24 | C[C@@H](NC[C@@H](O)[C@H](Cc1ccccc1)NC(=O)c1ccc(Nc2ccncc2)cc1)c1ccccc1 | 20 | 36 | 112 | 307 | 169 | 26 | 48 | 27 |  | Active | Active | 
25 | C[C@@H](NC[C@@H](O)[C@H](Cc1ccccc1)NC(=O)c1ccc(NC2CCN(C)CC2)cc1)c1ccccc1 | 4 | 12 | 76 |  | > 500 | < 7.8 | 16 | 7 |  |  |  | 
